# Measurements as given in article PMC4979993 (Nature structural & molecular biology, 2011).
# “And” between values parts separate entries of the source, which are not always exact repeats. Equal entries are not always repeated. “Also recorded” adds a separate entry of the source.
# Key:
# [1] = test system: Aβ1–40; assay: cTCCD single-molecule analysis of Aβ1–40 aggregation; assay type: biochemical
# In short: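 Equimolar HiLyteFluor488- and HiLyteFluor647-labeled Aβ1–40 (2 μM) in SSPE pH 7.4, 37 °C, 200 rpm agitation; with or without clusterin at 1:1 molar. Sampled every 2–3 h and diluted to picomolar for two-colour confocal coincidence detection (1 ms bins, stage scanned 200 µm s⁻¹). Coincident bursts were scored as oligomers. Apparent size came from their brightness relative to non-coincident monomer bursts; n=3.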
# [2] = target: Aβ1–40 fibrils (Homo sapiens, UniProt P05067); assay: cTCCD analysis of disaggregation of Aβ1–40 fibrils; assay type: biochemical; conditions: for ΔG° (dimer) / ΔG° (larger oligomer): from steady state apparent size distributions
# In short: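 Fibrils grown statically from 8 μM labeled Aβ1–40, 72 h, 37 °C. Pelleted at ~10,000×g for 30 min, washed twice in SSPE pH 7.4, then resuspended. Where used, AlexaFluor647-labeled human serum clusterin was incubated with fibrils 12–16 h at 21 °C and unbound removed by centrifugation (100–200 nM bound). Released species tracked by cTCCD to plateau (~50 h). Rates fitted with monomolecular dissociation functions.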
# [3] = test system: Aβ1–40; assay: TIRFM imaging of species in Aβ1–40 aggregation; assay type: biochemical
# In short: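 Dual-label HiLyteFluor488/HiLyteFluor647 Aβ1–40 (monomer stocks in pH 12 NaOH, ice-sonicated 30 min) diluted into SSPE pH 7.4. Incubated 24 h at 37 °C with 200 rpm agitation. Human serum-derived clusterin was added at 4 h where used. Species on surface imaged by two-colour TIRFM (488 and 633 nm excitation, split-EMCCD, 7.9 frames s⁻¹). Sizes compared by two-sample, two-tailed, independent t-test.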
# [4] = test system: Aβ1–40 fibril formation; assay: Bulk aggregation / fibril formation of Aβ1–40; assay type: biochemical; conditions: HiLyteFluor488 or HiLyteFluor647 label, control experiments
# [5] = test system: amyloid fibrils; conditions: previous bulk measurements; cited from earlier work
# [6] = cited from earlier work
# [7] = test system: Aβ1–40 oligomers; assay: Formation and persistence of clusterin:Aβ complexes; assay type: binding
# In short: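 HiLyteFluor488 or HiLyteFluor647-labeled Aβ1–40, from NaOH-solubilised monomer in SSPE pH 7.4, is aggregated at 37 °C, 200 rpm, with AlexaFluor647-labeled human serum clusterin at 1:1 molar ratio, or released from pre-formed clusterin-bound fibrils. Complexes are diluted to […] at 21 °C and sampled over time by two-colour coincidence detection (cTCCD). Persistence is compared by two-tailed t-tests.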
# [8] = test system: Aβ1–40 fibril formation; conditions: cited from earlier work
# [9] = Disaggregation, without clusterin, n=3, s.d.
# [10] = Disaggregation, without clusterin, n=12, s.d.
# [11] = without clusterin, disaggregation, n=12
# [12] = with clusterin, disaggregation, n=8
substance,measurement,setting,value
amyloid-β1–40 [Aβ1–40],oligomers as share of total number of molecules,"[1]; 30 nM Aβ1–40, 37 °C",approximately 1%
same,concentration of oligomers formed,"[1]; 30 nM Aβ1–40, SSPE pH 7.4, 37 °C, agitation",300 pM
same,distribution of apparent oligomer sizes,"[1]; 600 nM – 2 µM and 30 nM, aggregation and disaggregation",decreased exponentially with increasing apparent size; also recorded: effectively the same as that formed at a concentration of 30 nM; also recorded: approximately exponential decrease with apparent size
same,oligomers as share of total molecules at peak,"[1]; 2 μM Aβ1–40, 37 °C",approximately 1%
same,decrease in monomer concentration during growth phase of fibril formation,"[1]; 2 μM Aβ1–40, 37 °C, agitation",75%
same,peak concentration of stable oligomeric species,"[1]; 2 μM Aβ1–40, SSPE pH 7.4, 37 °C, agitation",~ 20 nM
same,ΔG° (dimer),"[1]; Aggregation, without clusterin, from steady state apparent size distributions, n=4, s.d.",−23.0 ± 2.9 (4) kJ mol^−1
same,range of oligomer sizes formed,"[1]; cTCCD, apparent size",dimers to 50mers
same,stability of the majority of soluble oligomeric species,"[1]; ~25–50 pM, 21 °C",over three
same,ΔG° (dimer),[2]; [9],−18.2 ± 0.5 (3) kJ mol^−1
same,ΔG° (larger oligomer),[2]; [10],−38.9 ± 2.7 (12) kJ mol^−1
same,ΔH° (dimer),[2]; [9],−43.8 ± 24.5 (3) kJ mol^−1
same,ΔS° dimer,[2]; [9],−80.8 ± 83.5 (3) kJ mol^−1
same,ΔH° (larger oligomer),[2]; [10],−29.1 ± 0.3 (12) kJ mol^−1
same,ΔS° larger than dimer,[2]; [10],28.3 ± 1.1 (12) kJ mol^−1
same,Final concentration of all species,[2]; [11],270 ± 20 (12) nM
same,Final concentration of oligomeric species,[2]; [11],0.16 ± 0.06 (12) nM
same,average size of species present,"[3]; 2 μM Aβ1–40 without clusterin, 24 h aggregation, s.e.m.",1400 ± 200 nm
same,effect of fluorophores on bulk aggregation behavior,[4],neither fluorophore had any appreciable effect on the bulk aggregation behavior
same,free energy of the formation of amyloid fibrils,[5],–36 kJ mol^−1
same,Aβ1–40 clearance time in vivo,[6],~ 14 h
same,Aβ1–40 production time in vivo,[6],~ 15 h
"clusterin: extracellular chaperone protein, extracted from human serum",effect on distribution of the sizes of Aβ1–40 oligomers,[1]; in presence of clusterin,not substantially altered
same,ΔG° (dimer),"[2]; Disaggregation, with clusterin, n=4, s.d.",−25.8 ± 2.6 kJ mol^−1 and −25.8 ± 2.6 (4) kJ mol^−1
same,ΔG° (larger oligomer),"[2]; Disaggregation, with clusterin, n=12, s.d.",−43.9 ± 1.0 kJ mol^−1 and −43.9 ± 1.0 (12) kJ mol^−1
same,effect on rate and extent of fibril disaggregation,[2]; clusterin bound to Aβ fibrils,decrease both the rate and the extent of fibril disaggregation
same,Rate of clusterin release,"[2]; with clusterin, disaggregation of fibrils, n=3, s.e.m.",(9.8 ± 0.9)×10^−7 (3) s^−1
same,Final soluble clusterin concentration,"[2]; with clusterin, disaggregation, n=3",90 ± 14 (3) nM
same,Final concentration of all species,[2]; [12],120 ± 20 (8) nM
same,Final concentration of oligomeric species,[2]; [12],0.42 ± 0.1 (8) nM
same,effect on monomer concentration,"[2]; with vs without clusterin, plateau region, n=8, P-value 0.0003, t-test",decreased monomer concentration
same,effect on oligomer concentration / total oligomer population,"[2]; with vs without clusterin, plateau region, n=8, P-value 0.002, t-test",increased oligomer concentration; also recorded: increase in the total oligomer population
same,reduction in average size of species present,"[3]; 2 μM Aβ1–40, 24 h aggregation, 2 µM clusterin added at 4 h, P-value 0.01",approximately 50%
same,binding to soluble oligomers,[7]; all oligomers found during aggregation and disaggregation,"all of which interact with clusterin to form long-lived, stable complexes; also recorded: binds to all members of the ensemble of soluble oligomers"
same,persistence of clusterin:Aβ complexes,"[7]; formed at 100 nM, after dilution at picomolar concentrations",over 200 h
same,"effect on fibril formation, bulk measurements",[8],strongly inhibits fibril formation
